From ChEMBL document CHEMBL1799999, “N-benzoylated phenoxazines and phenothiazines: synthesis, antiproliferative activity, and inhibition of tubulin polymerization” (J Med Chem, 2011) come the findings set out here.

Calls of active or inactive are those of the source. No cut-off for these calls is given here.

Broadly, the IC50 is the midpoint of a concentration-inhibition curve. Usually GI50 stands for the concentration giving 50% growth inhibition. A low value points to more potent growth inhibition.

The subject of one data set is COLO 205. The experiment in a line: Antiproliferative activity against human COLO205 cells after 48 hrs by alamar blue assay. Conditions: COLO 205, 48 h. Type of data set: functional, cell-based. Put shortly: (§1)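 Cells seeded in growth medium and grown 24 h at 37 °C/5% CO2. 10 mM DMSO stocks diluted in half-log steps into medium, final DMSO 0.316%. After 45 h of compound exposure, AlamarBlue (resazurin) added for a further 3 h, giving 48 h total. Fluorescence read at 590 nm against untreated and cell-free blanks. At least two replicates; IC50 by nonlinear regression.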
On the technique in general: Resazurin is reduced to fluorescent resorufin, in cell work by metabolically active cells.

Data set [1] in a line: Antiproliferative activity against human resting PBMC after 72 hrs by sulforhodamine staining method. Type of data set: cell-based. The procedure, abridged:
(§2)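 Panel of 83 solid-tumour lines plus resting PBMC, run by the DTP NCI sulforhodamine B staining protocol. Compound exposure 72 h, concentrations from 0.0001 to 10 μM. GI50 taken per line; z-scores computed relative to the panel mean GI50.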

The subject of another data set is SK-OV-3. Nature of the data set: Antiproliferative activity against human SKOV3 cells after 48 hrs by alamar blue assay. Type of data set: functional, cell-based. Conditions: SK-OV-3, 48 h. The procedure, abridged: as §1
The subject of another data set is ASPC1. Nature of the data set: Antiproliferative activity against human AsPC1 cells after 72 hrs by sulforhodamine staining method. In kind it is functional. Conditions: ASPC1, 72 h. The procedure, abridged:
as §2

Another data set has as its system SW480. Nature of the data set: Antiproliferative activity against human SW480 cells after 48 hrs by alamar blue assay. Conditions: SW480, 48 h. In kind it is functional, cell-based. Put shortly: as §1
For a further data set, the target named is Tubulin (Sus scrofa, UniProt P02554+P02550). Nature of the data set: Inhibition of pig tubulin polymerization determined after 45 mins at 37 degC by turbidimetric analysis. Type of data set: protein assay. The procedure, abridged: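 Microtubule protein (80–90% tubulin with MAPs) from porcine brain, isolated by two cold/warm cycles. Buffer: 20 mM PIPES pH 6.8, 80 mM NaCl, 0.5 mM MgCl2, 1 mM EGTA, 1 mM DTT. Protein at 1.2 mg/mL (about 10 μM tubulin) with 0.6 mM GTP, 1% DMSO, 37 °C.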

For another data set, the system named is DLD-1. The experiment in a line: Antiproliferative activity against human DLD1 cells after 48 hrs by alamar blue assay. Type of data set: functional, cell-based. As to conditions: DLD-1, 48 h. The procedure, abridged:
as §1

A short description of another data set: cells. Conditions: Homo sapiens, 451Lu, 48 h.
The next data set concerns BT-549. The experiment in a line: Antiproliferative activity against human BT549 cells after 48 hrs by alamar blue assay. As to conditions: BT-549, 48 h. Type of data set: functional, cell-based. The procedure, abridged:
as §1

For data set [2], the system named is K562. The experiment in a line: Antiproliferative activity against human K562 cells after 48 hrs by hemocytometric analysis. Type of data set: functional, cell-based. Conditions: K562, 48 h. Put shortly: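 K562 cells in RPMI 1640 with 10% FBS at 37 °C/5% CO2, plated at 2 × 10^5 cells/mL. Compounds in DMSO/methanol 1:1, final vehicle 0.5%. Cells counted in a Neubauer hemocytometer after 48 h and expressed as % of untreated control. Triplicate wells, three experiments; IC50 by nonlinear regression.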

In a further data set the test system is NCI-H460. Nature of the data set: Antiproliferative activity against human NCI-H460 cells after 48 hrs by alamar blue assay. Type of data set: functional, cell-based. Conditions: NCI-H460, 48 h. Put shortly:
as §1

The next data set relates to Potorous tridactylus. The experiment in a line: Inhibition of tubulin polymerization in Potorous tridactylus Ptk2 cells assessed as destruction of microtubule network at 5 uM after 1 hr by immunofluorescence assay. Put shortly:
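PtK2 cells exposed 1 h to 5 μM compound in RPMI medium with 2% DMSO; solvent-only controls. Microtubules labelled with Cy3-anti-tubulin antibody and examined by immunofluorescence microscopy.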

In data set [3] the test system is K562. Nature of the data set: Cell cycle arrest in human K562 cells assessed as accumulation at G2/M phase at 0.003 to. 1 ug/ml after 24 hrs by flow cytometric analysis. Type of data set: functional, cell-based. Put shortly:
(§3)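 K562 cells (2 × 10^5/mL) exposed to graded concentrations for 24 h at 37 °C; vehicle DMSO/MeOH 1:1. Washed in PBS, fixed in ice-cold 70% ethanol, stained 30 min with propidium iodide 0.02 mg/mL plus RNase 0.2 mg/mL. DNA content read by flow cytometry with 488 nm excitation; G2/M fraction scored.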
Background: In flow cytometry, cells or beads pass a laser one at a time.

The test system of data set [4] is K562. The experiment in a line: Cell cycle arrest in human K562 cells assessed as accumulation at G2/M phase at 30 nM after 24 hrs by flow cytometric analysis. Type of data set: functional, cell-based. The procedure, abridged:
as §3

Consider `COc1ccc(C(=O)N2c3ccccc3Oc3ccc(Cl)cc32)cc1O`, for which the IC50 with COLO 205 was determined as 2.68 µM; in the data set on SK-OV-3, 0.17 µM; with SW480 it was 0.24 µM; on Tubulin, 0.73 µM; in the data set with DLD-1 it was 0.23 µM; in “cells”, 0.027 µM. Also, the IC50 in the data set on BT-549 was found to be 0.32 µM; with K562 [2] it was 0.08 µM; in the data set on NCI-H460 it was 0.39 µM. In addition, the concentration for 50% growth inhibition (GI50) at 72 h in [1] was greater than 10 µM. Besides, the 50% growth inhibitory concentration (GI50) with ASPC1 was greater than 10 µM. The inhibition entry with Potorous tridactylus was “Active”.

Consider `COc1cc2c(c(OC)c1OC)-c1ccc(OC)c(=O)cc1[C@@H](NC(C)=O)CC2` [COLCHICINE], for which the half-maximal inhibitory concentration (IC50) with COLO 205 was 0.021 µM; with SK-OV-3 it was 0.029 µM; in the data set with SW480, 0.03 µM; in the data set on DLD-1, 0.089 µM; in “cells”, 0.017 µM; with BT-549, 0.023 µM. For the same compound, the IC50 in the data set on NCI-H460 is 0.027 µM. The outcome in the data set on K562 [3] was Active. For the same compound, in the data set with Potorous tridactylus, the inhibition result was “Active”.

With `COC(=O)Nc1nc2cc(C(=O)c3cccs3)ccc2[nH]1` [NOCODAZOLE], the IC50 with COLO 205 was found to be 0.088 µM; in the data set on SK-OV-3, 0.08 µM; with SW480, 0.12 µM; in the data set with DLD-1, 0.19 µM; in the data set “cells” it was 0.072 µM; with BT-549 it was 0.069 µM. In the data set on NCI-H460, this compound gave an IC50 of 0.068 µM.

Turning to `COc1ccc(C(=O)N2c3ccccc3Oc3ccc(Cl)cc32)cc1`, the IC50 in the data set with COLO 205 is 0.43 µM; with SK-OV-3 it was 0.35 µM; with SW480, 0.53 µM; against Tubulin, 0.57 µM; in the data set on DLD-1, 0.54 µM; in the data set “cells”, 0.09 µM. The IC50 turned out to be 0.33 µM in the data set on BT-549, 0.14 µM in the data set on K562 [2] and 0.68 µM with NCI-H460.

Regarding `CC(=O)O[C@H]1C(=O)[C@@]2(C)[C@H]([C@H](OC(=O)c3ccccc3)[C@]3(O)C[C@H](OC(=O)[C@H](O)[C@@H](NC(=O)c4ccccc4)c4ccccc4)C(C)=C1C3(C)C)[C@]1(OC(C)=O)CO[C@@H]1C[C@@H]2O` [PACLITAXEL], the IC50 in the data set with COLO 205 turned out to be 0.005 µM; in the data set on SK-OV-3, 0.006 µM; in the data set on SW480, 0.011 µM; with DLD-1, 0.05 µM; in the data set on BT-549, 0.006 µM; with NCI-H460 it was 0.004 µM.

With `COc1cc(C(=O)N2c3ccccc3S(=O)(=O)c3ccc(Cl)cc32)cc(OC)c1OC`, the IC50 against Tubulin was greater than 10 µM; in the data set with K562 [2], 4.2 µM.

For `COc1ccc(C(=O)N2c3ccccc3[S+]([O-])c3ccc(Cl)cc32)cc1` (stereo unspecified), the IC50 on Tubulin is 2.79 µM; with K562 [2], 1.4 µM.

With `COc1ccc(C(=O)N2c3ccccc3Sc3ccccc32)cc1`, the IC50 was determined as 2.23 µM at Tubulin and 0.33 µM in the data set on K562 [2].

In the case of `O=C(c1ccc2c(c1)OCO2)N1c2ccccc2Oc2ccc(Cl)cc21`, the half-maximal inhibitory concentration (IC50) against Tubulin was found to be 1.13 µM; in the data set with K562 [2], 1.12 µM.

Regarding `COc1ccc(C(=O)N2c3ccccc3Sc3ccc(Cl)cc32)cc1`, the IC50 against Tubulin was 0.87 µM; with K562 [2], 0.84 µM.

`COc1ccc(C(=O)N2c3ccccc3S(=O)(=O)c3ccccc32)cc1`: the IC50 at Tubulin stood at 2.53 µM; in the data set with K562 [2] it was 0.28 µM.

`COc1ccc(C(=O)N2c3ccccc3[S+]([O-])c3ccccc32)cc1O`: the IC50 stood at 8.4 µM against Tubulin and 0.3 µM in the data set on K562 [2].

With `N#Cc1ccc2c(c1)Oc1ccccc1N2C(=O)c1ccc(Cl)cc1`, the concentration for half-maximal inhibition (IC50) on Tubulin is 2.39 µM; in the data set with K562 [2] it was 0.49 µM.

On to `COc1ccc(C(=O)N2c3ccccc3Oc3cc(C#N)ccc32)cc1`, for which the IC50 was determined as 0.006 µM in the data set on COLO 205; 0.006 µM with SK-OV-3; 0.008 µM in the data set on SW480; 0.73 µM against Tubulin; 0.009 µM in the data set with DLD-1; 0.002 µM in “cells”. Further, the IC50 with BT-549 amounted to 0.008 µM; with K562 [2], 0.014 µM; in the data set with NCI-H460 it was 0.015 µM. The GI50 at 72 h in data set [1] was greater than 10 µM. In addition, the GI50 with ASPC1 is greater than 10 µM. Besides, the outcome in the data set with K562 [4] and with K562 [3] was Active.

Regarding `COc1cc(C(=O)N2c3ccccc3Sc3ccccc32)cc(OC)c1OC`, the IC50 on Tubulin amounted to 4.96 µM; in the data set with K562 [2], 1.86 µM.

For `COc1ccc(C(=O)N2c3ccccc3S(=O)(=O)c3ccc(OC)cc32)cc1`, the IC50 against Tubulin came out at 4.69 µM; in the data set on K562 [2] it was 1.58 µM.

On to `CN(C)c1ccc(C(=O)N2c3ccccc3Oc3ccc(Cl)cc32)cc1`, for which the IC50 against Tubulin amounted to 0.88 µM; with K562 [2] it was 1.21 µM.

As to `c1ccc2c(c1)Nc1ccccc1O2` [PHENOXAZINE], the IC50 at Tubulin is greater than 10 µM; in the data set on K562 [2] it was greater than 30 µM.

On to `COc1ccc(CC(=O)N2c3ccccc3Oc3ccc(Cl)cc32)cc1`, for which the IC50 at Tubulin is 1.1 µM; in the data set on K562 [2], 0.55 µM.

In the case of `COc1ccc(C(=O)N2c3ccccc3Oc3ccccc32)cc1`, the IC50 with COLO 205 amounted to 0.24 µM; in the data set with SK-OV-3, 0.21 µM; in the data set on SW480, 0.24 µM; against Tubulin, 1.1 µM; in the data set with DLD-1, 0.25 µM; in the data set “cells”, 0.06 µM. Further, the IC50 was determined as 0.12 µM in the data set with BT-549, 0.033 µM in the data set with K562 [2] and 0.27 µM with NCI-H460.

`COc1ccc(C(=O)N2c3ccccc3Sc3ccc(SC)cc32)cc1`: the IC50 amounted to 1.43 µM on Tubulin and 3.62 µM in the data set with K562 [2].

On to `COc1ccc(C(=O)N2c3cc(Cl)ccc3Oc3ccc(Cl)cc32)cc1`, for which the results for the IC50 against Tubulin and with K562 [2] were 0.7 µM and 0.49 µM, respectively.

For `COc1ccc(C(=O)N2c3ccccc3Oc3ccc(C#N)cc32)cc1`, the results for the IC50 at Tubulin and in the data set on K562 [2] were 2.7 µM and 0.16 µM, respectively.

For `COc1cc(C(=O)N2c3ccccc3[S+]([O-])c3ccc(Cl)cc32)cc(OC)c1OC` (stereo unspecified), the IC50 against Tubulin is greater than 10 µM; in the data set with K562 [2], 35 µM.

Consider `COc1ccc(C(=O)N2c3ccccc3S(=O)(=O)c3ccccc32)cc1O`, for which the IC50 was 3 µM at Tubulin and 0.18 µM with K562 [2].
